Assay outcomes deposited in PubChem BioAssay by several laboratories.
HCV NS3 hel inh – HCV NS3 helicase inhibition; inhibition, % at 10.9 µM; hit rate 0.56% among 290,000; NS3 helicase DNA unwinding, Cy5 molecular beacon fluorescence; AID 1800;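 active means inhibition above the mean of all tested compounds plus 3 SD, set per campaign, cut at about 35% in these data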
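System: NS3 helicase fragment of HCV / Schedule: 1 h at 25 °C / Control set: DMSO alone as 0% and 110 µM thioflavine S as 100% / Reagent: Cy5/quencher beacon DNA duplex and ATP to start / Technique: Cy5 fluorescence / Replication: singlicate / Evaluation: % inhibition of end-to-start signal ratio versus controls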
VIM-2 inhibitor – inhibitors of Pseudomonas aeruginosa VIM-2 metallo-beta-lactamase; purified VIM-2, nitrocefin hydrolysis, epi-absorbance fluorescence; inhibition, % at 5.6 µM; hit rate 0.89% among 290,000; AID 1527;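 active means inhibition above the mean of all tested compounds plus 3 SD, cutoff set per screening run, cut at about 7.5% in these data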;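 further: red hydrolysis product quenches plate fluorescence so inhibitors raise well fluorescence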
IMP-1 inh-1 – blocks Pseudomonas aeruginosa IMP-1 metallo-beta-lactamase. purified IMP-1, nitrocefin hydrolysis, epi-absorbance fluorescence. inhibition, % at 5.6 µM. hit rate 0.45% among 290,000;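 active means inhibition above the mean plus 3 SD of all compounds in the same screening run, cut at about 4.5% in these data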
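Test system: recombinant IMP-1 enzyme, purified / Medium: HEPES buffer pH 7.1 with ZnSO4 and Brij 35 / Doses: single dose, 5.6 µM / Times: 25 °C, 15 min preincubation, 25 min reaction / Detection: Epi-absorbance via hydrolysed-nitrocefin quenching of white-plate fluorescence, 480/530 nm, EDTA stop / Evaluation: percent inhibition from optical density relative to buffer-blank wells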
UBC9 SUMO inh – SUMOylation inhibition; HTRF SUMOylation assay, SAE1/SAE2 + UBC9, in vitro; inhibition, % at 35 µM; P63279; hit rate 0.36% among 290,000; in the data active means inhibition above about 50%, passing the limit was not always enough
Target sequence (P63279 whole entry, looked up): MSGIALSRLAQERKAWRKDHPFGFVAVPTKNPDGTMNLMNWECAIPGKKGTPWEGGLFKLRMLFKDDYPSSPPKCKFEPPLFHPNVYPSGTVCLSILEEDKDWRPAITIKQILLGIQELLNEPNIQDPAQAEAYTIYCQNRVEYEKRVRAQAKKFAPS
DNA FID counter – displaces DNA intercalator in HCV helicase counter-screen; AID 1845; DNA fluorescent intercalator displacement, fluorescence; inhibition, % at 7.9 µM; hit rate 0.17% among 290,000; in the data active means inhibition above about 37%;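 further: higher means more ethidium bromide displaced from hairpin DNA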
IMP-1 inh-2 – blocks IMP-1 metallo-beta-lactamase in VIM-2 selectivity screen | shares compounds with VIM-2 inhibitor | purified IMP-1, nitrocefin hydrolysis, epi-absorbance fluorescence | inhibition, % at 5.6 µM | 1,300 tested, under 10 active | AID 1856; call rule not given here
VIM-2 FRET inh – inhibits VIM-2 in FRET assay to exclude epi-absorbance artifacts; shares compounds with VIM-2 inhibitor; purified VIM-2, CCF2 FRET substrate hydrolysis; inhibition, % at 5.6 µM; hit rate 23% among 1,300; AID 1857;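 active means inhibition above the mean of all tested compounds plus 3 SD, cut at about 19% in these data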
TEM-1 inh – selectivity counter-screen for VIM-2 inhibitors: E. coli TEM-1 inhibitors. AID 1866. shares compounds with VIM-2 inhibitor. inhibition, % at 5.6 µM. Purified TEM-1, nitrocefin hydrolysis, epi-absorbance fluorescence. hit rate 3% among 1,300;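 active means inhibition above that campaign's mean inhibition plus 3 SD, cut at about 0.46% in these data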
Target sequence (P62593 whole entry, looked up): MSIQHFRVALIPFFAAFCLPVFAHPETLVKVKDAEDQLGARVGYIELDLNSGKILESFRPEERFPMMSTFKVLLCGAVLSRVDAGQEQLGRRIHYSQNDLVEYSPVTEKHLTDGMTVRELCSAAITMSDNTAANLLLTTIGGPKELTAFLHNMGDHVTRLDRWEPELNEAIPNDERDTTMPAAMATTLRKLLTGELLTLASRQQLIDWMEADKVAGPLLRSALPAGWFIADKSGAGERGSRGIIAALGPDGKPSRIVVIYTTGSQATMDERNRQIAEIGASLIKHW
VIM-2 confirm 2 – confirmation of P. aeruginosa VIM-2 metallo-beta-lactamase inhibitors; hit rate 96% among 1,300; inhibition, % at 5.6 µM; AID 2187; purified VIM-2, nitrocefin hydrolysis, epi-absorbance; shares compounds with VIM-2 inhibitor;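 active means inhibition of the VIM-2 beta-lactamase enzyme above about 11% from the earlier first-round screen, limit read from the data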
Numbers stand for hits. This is a sample that favours compounds with a hit; in the whole collection about 2.1% have one here.

CNC[C@H](CC1CCCCC1)NC[C@H](CO)NCCc1cccc(C(F)(F)F)c1 was read as HCV NS3 hel inh inactive, VIM-2 inhibitor 21, IMP-1 inh-1 inactive, UBC9 SUMO inh inactive, DNA FID counter inactive, IMP-1 inh-2 inactive, VIM-2 FRET inh inactive, TEM-1 inh inactive and VIM-2 confirm 2 30.
Cc1cc(NCCCn2ccnc2)n2c(nc3ccccc32)c1C#N was read as HCV NS3 hel inh inactive, VIM-2 inhibitor 82, IMP-1 inh-1 inactive, UBC9 SUMO inh inactive, DNA FID counter inactive, IMP-1 inh-2 inactive, VIM-2 FRET inh inactive, TEM-1 inh inactive and VIM-2 confirm 2 89.
For Cc1ccc(Cn2c(=N)c(C(=O)NC3CCCCC3)cc3c(=O)n4ccccc4nc32)cc1 the results were HCV NS3 hel inh inactive, VIM-2 inhibitor inactive, IMP-1 inh-1 inactive, UBC9 SUMO inh inactive and DNA FID counter inactive.
CCOC(=O)c1c(-c2ccc(-c3ccccc3)cc2)csc1NC(=O)CNCCN(C)C was read as HCV NS3 hel inh inactive, VIM-2 inhibitor 17, IMP-1 inh-1 inactive, UBC9 SUMO inh inactive, DNA FID counter inactive, IMP-1 inh-2 inactive, VIM-2 FRET inh inactive, TEM-1 inh inactive and VIM-2 confirm 2 27.
`O=C(O)c1ncsc1-c1ccccc1` gave HCV NS3 hel inh inactive, VIM-2 inhibitor 13.4, IMP-1 inh-1 inactive, UBC9 SUMO inh inactive, DNA FID counter inactive, IMP-1 inh-2 inactive, VIM-2 FRET inh 23.9, TEM-1 inh inactive and VIM-2 confirm 2 16.1.
For Nc1ccccc1N=Cc1ccc(-c2cccc(Cl)c2)o1 the results were HCV NS3 hel inh inactive, VIM-2 inhibitor inactive, IMP-1 inh-1 inactive, UBC9 SUMO inh inactive and DNA FID counter inactive.
For Cc1ccc(/C=C2/Sc3ccc(C(=O)NCCN4CCOCC4)cc3NC2=O)cc1 the results were HCV NS3 hel inh inactive, VIM-2 inhibitor inactive, IMP-1 inh-1 inactive, UBC9 SUMO inh inactive and DNA FID counter inactive.
Screening Cc1cccc2cc(C#N)c(NCCCn3ccnc3)nc12 returned HCV NS3 hel inh inactive, VIM-2 inhibitor inactive, IMP-1 inh-1 inactive, UBC9 SUMO inh inactive and DNA FID counter inactive.
Screening COc1ccccc1CN1CC(C(=O)NCc2nc3ccccc3n2C)CCC1=O (stereo not given) returned HCV NS3 hel inh inactive, VIM-2 inhibitor inactive, IMP-1 inh-1 inactive, UBC9 SUMO inh inactive and DNA FID counter inactive.
Screening CC(C)C[C@@H](COc1ccccc1)N1CCN(Cc2ccccc2)CCC1=O returned HCV NS3 hel inh inactive, VIM-2 inhibitor inactive, IMP-1 inh-1 inactive, UBC9 SUMO inh inactive and DNA FID counter inactive.
Screening CN1CCN(c2ccc(Nc3ccnc4cc(Cl)ccc34)cc2)CC1 returned HCV NS3 hel inh inactive, VIM-2 inhibitor 86.9, IMP-1 inh-1 inactive, UBC9 SUMO inh inactive, DNA FID counter 82.9, IMP-1 inh-2 inactive, VIM-2 FRET inh inactive, TEM-1 inh inactive and VIM-2 confirm 2 87.8.
O=C(Nc1ccc(Cc2nc3ccccc3s2)cc1)c1ccncc1 was read as HCV NS3 hel inh inactive, VIM-2 inhibitor inactive, IMP-1 inh-1 inactive, UBC9 SUMO inh inactive and DNA FID counter inactive.
For COc1cc(/C=C2\CCC(C3CCCC3)C2=O)ccc1OC(C)C (stereo not given) the results were HCV NS3 hel inh inactive, VIM-2 inhibitor inactive, IMP-1 inh-1 inactive, UBC9 SUMO inh inactive and DNA FID counter inactive.
`Nc1ccc2nc(-c3ccc(Cl)cc3)[nH]c2c1` gave UBC9 SUMO inh inactive.
For CC(NC(=O)c1ccc(OC2CCN(C(=O)c3cccnc3)CC2)cc1)C1CC1 (stereo not given) the results were HCV NS3 hel inh inactive, VIM-2 inhibitor inactive, IMP-1 inh-1 inactive, UBC9 SUMO inh inactive and DNA FID counter inactive.
For Cc1cc(NCCCOC(C)C)n2c(nc3ccccc32)c1C#N the results were HCV NS3 hel inh inactive, VIM-2 inhibitor 30, IMP-1 inh-1 inactive, UBC9 SUMO inh inactive, DNA FID counter inactive, IMP-1 inh-2 inactive, VIM-2 FRET inh inactive, TEM-1 inh inactive and VIM-2 confirm 2 37.
For CCOc1cc(/C=N/NC(=O)c2cccnc2)ccc1OCc1ccc(C(=O)OC)o1 the results were HCV NS3 hel inh inactive, VIM-2 inhibitor inactive, IMP-1 inh-1 inactive, UBC9 SUMO inh inactive and DNA FID counter inactive.
For CCOCCCNC(=O)c1cc2c(=O)[nH]c3ccccc3c2s1 the results were HCV NS3 hel inh inactive, VIM-2 inhibitor inactive, IMP-1 inh-1 inactive, UBC9 SUMO inh inactive and DNA FID counter inactive.
CC(C)Oc1ccc(CNS(=O)(=O)c2csc(C(N)=O)c2)cc1 was read as HCV NS3 hel inh inactive, VIM-2 inhibitor inactive, IMP-1 inh-1 inactive, UBC9 SUMO inh inactive and DNA FID counter inactive.
`Cc1cccc(Nc2nc(NCCCN3CCOCC3)nc(N)c2[N+](=O)[O-])c1` gave HCV NS3 hel inh inactive, VIM-2 inhibitor 14, IMP-1 inh-1 inactive, UBC9 SUMO inh inactive, DNA FID counter inactive, IMP-1 inh-2 inactive, VIM-2 FRET inh inactive, TEM-1 inh inactive and VIM-2 confirm 2 37.
`Cc1ccc2[nH]c(=O)c3cc(C(=O)NCCC(C)C)sc3c2c1` gave HCV NS3 hel inh inactive, VIM-2 inhibitor inactive, IMP-1 inh-1 inactive, UBC9 SUMO inh inactive and DNA FID counter inactive.
For Cn1nc(C(=O)NC(C)(C)C)c2ccccc21 the results were HCV NS3 hel inh inactive, VIM-2 inhibitor inactive, IMP-1 inh-1 inactive, UBC9 SUMO inh inactive and DNA FID counter inactive.
For COc1cc2c(cc1OC)/C(=C/C(=O)c1ccc(F)cc1)NCC2 the results were HCV NS3 hel inh inactive, VIM-2 inhibitor 13.7, IMP-1 inh-1 inactive, UBC9 SUMO inh inactive, DNA FID counter inactive, IMP-1 inh-2 inactive, VIM-2 FRET inh inactive, TEM-1 inh inactive and VIM-2 confirm 2 19.3.
For Nc1nc(NCCCN2CCOCC2)nc(Nc2ccccc2F)c1[N+](=O)[O-] the results were HCV NS3 hel inh inactive, VIM-2 inhibitor 29, IMP-1 inh-1 inactive, UBC9 SUMO inh inactive, DNA FID counter inactive, IMP-1 inh-2 inactive, VIM-2 FRET inh inactive, TEM-1 inh inactive and VIM-2 confirm 2 51.
Cc1cc(NCC2CCCO2)n2c(nc3ccccc32)c1C#N (stereo not given) was read as HCV NS3 hel inh inactive, VIM-2 inhibitor 13, IMP-1 inh-1 inactive, UBC9 SUMO inh inactive, DNA FID counter inactive, IMP-1 inh-2 inactive, VIM-2 FRET inh inactive, TEM-1 inh inactive and VIM-2 confirm 2 38.
